In ChEMBL document CHEMBL4257537, “Design, synthesis, and biological evaluation of m-amidophenol derivatives as a new class of antitubercular agents” (Medchemcomm, 2018):
≈ marks a conversion by molar mass, not a printed value.

Key:
Format in all cases: functional
[1] = test system: Mycobacterium tuberculosis; test: Antimycobacterial activity against rifampicin-resistant Mycobacterium tuberculosis isolate P103 after 7 days by microplate alamar blue assay; settings: isolate P103, 168 h
Procedure, shortened: (§1)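 Each well held a 1/100 culture dilution plus 10-point two-fold DMSO dilutions (top 100 µg/mL, final DMSO 2%). INH and RIF were the positive controls. After 7 days at 37 °C, Tween 80 and alamarBlue were added for 16–24 h. MIC was the lowest concentration preventing the blue-to-pink change.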

[2] = test system: Mycobacterium tuberculosis; test: Antimycobacterial activity against rifampicin-resistant Mycobacterium tuberculosis isolate P91 after 7 days by microplate alamar blue assay; settings: isolate P91, 168 h; procedure, shortened: as §1
[3] = test system: Mycobacterium tuberculosis; test: Antimycobacterial activity against rifampicin-resistant Mycobacterium tuberculosis isolate R7 after 7 days by microplate alamar blue assay; settings: isolate R7, 168 h; procedure, shortened: as §1
[4] = test system: Mycobacterium tuberculosis; test: Antimycobacterial activity against rifampicin/isoniazid/pyrazinamide-resistant Mycobacterium tuberculosis isolate P71 after 7 days by microplate alamar blue assay; settings: isolate P71, 168 h; procedure, shortened: as §1
[5] = test system: Mycobacterium tuberculosis; test: Antimycobacterial activity against rifampicin-resistant Mycobacterium tuberculosis isolate P90 after 7 days by microplate alamar blue assay; settings: isolate P90, 168 h; procedure, shortened: as §1
[6] = test system: Mycobacterium tuberculosis; test: Antimycobacterial activity against rifampicin-resistant Mycobacterium tuberculosis isolate P98 after 7 days by microplate alamar blue assay; settings: isolate P98, 168 h; procedure, shortened: as §1

Compound | MIC [1] [µg/mL] | MIC [2] [µg/mL] | MIC [3] [µg/mL] | MIC [4] [µg/mL] | MIC [5] [µg/mL] | MIC [6] [µg/mL]
O=C(Nc1cc(O)cc(Cc2ccccc2)c1)C1CCCCC1 | 0.39 (≈ 1.26 µM) | 0.39 (≈ 1.26 µM) | 3.12 (≈ 10.1 µM) | > 100 | > 100 | > 100
O=C(Nc1cc(O)cc(Cc2ccccc2)c1)c1ccccc1 | 0.39 (≈ 1.29 µM) | 0.39 (≈ 1.29 µM) | 0.78 (≈ 2.57 µM) | > 100 | > 100 | > 100
